ChEMBL document CHEMBL1153741, “Antineoplastic agents. 556. Isolation and structure of Coprinastatin 1 from Coprinus cinereus” (2010)
Values after ≈ are worked out from the molar mass of the structure shown. Active and inactive are the calls of the source. The calls are words filed in the database; no cut-off is given here.

What was measured:
[1] = tested on: P388; test: Cytotoxicity against mouse P388 cells; type: functional
[2] = tested on: Stenotrophomonas maltophilia; test: Antibacterial activity against Stenotrophomonas maltophilia ATCC 13637 by broth microdilution assay; type: functional, organism-based
Procedure, shortened: (§1)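 Samples reconstituted in a small volume of sterile DMSO and diluted in the appropriate medium immediately before testing by established broth microdilution. MIC taken as the lowest concentration that inhibited all visible growth of the test organism (optically clear wells). Assays were repeated on separate days.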

[3] = tested on: Micrococcus luteus; test: Antibacterial activity against Micrococcus luteus Presque Isle 456 by broth microdilution assay; type: functional, organism-based; procedure, shortened: as §1
[4] = tested on: Staphylococcus aureus; test: Antibacterial activity against Staphylococcus aureus ATCC 29213 by broth microdilution assay; type: functional, organism-based; procedure, shortened: as §1
[5] = tested on: Escherichia coli; test: Antibacterial activity against Escherichia coli ATCC 25922 by broth microdilution assay; type: functional, organism-based; procedure, shortened: as §1
[6] = tested on: Enterobacter cloacae; test: Antibacterial activity against Enterobacter cloacae ATCC 13047 by broth microdilution assay; type: functional, organism-based; procedure, shortened: as §1
[7] = tested on: Enterococcus faecalis; test: Antibacterial activity against Enterococcus faecalis ATCC 29212 by broth microdilution assay; type: functional, organism-based; procedure, shortened: as §1
[8] = tested on: Streptococcus pneumoniae; test: Antibacterial activity against Streptococcus pneumoniae ATCC 6303 by broth microdilution assay; type: functional, organism-based; procedure, shortened: as §1
[9] = tested on: Neisseria gonorrhoeae; test: Antibacterial activity against Neisseria gonorrhoeae ATCC 49226 by broth microdilution assay; type: functional; procedure, shortened: as §1
[10] = tested on: Candida albicans; test: Antifungal activity against Candida albicans ATCC 90028 by broth microdilution assay; type: functional, organism-based; procedure, shortened: as §1
[11] = tested on: Cryptococcus neoformans; test: Antifungal activity against Cryptococcus neoformans ATCC 90112 by broth microdilution assay; type: functional, organism-based; procedure, shortened: as §1

Row | SMILES | Activity [1] | Activity [2] | Activity [3] | Activity [4] | Activity [5] | Activity [6] | Activity [7] | Activity [8] | Activity [9] | Activity [10] | Activity [11] | EC50 ([1]; read-out: ED50 (the source's name)) [µg/mL] | MIC [9] [µg/mL]
1 | Cc1c(O)c2c(c(C)c1CCO)C[C@@](C)(CO)C2 | inactive | inactive | inactive | inactive | inactive | inactive | inactive | inactive | inactive | inactive | inactive |  | 
2 | Cc1c(O)c2c(c(C)c1CCO)C[C@](C)(CO)C2 | inactive | inactive | inactive | inactive | inactive | inactive | inactive | inactive | inactive | inactive | inactive |  | 
3 | CC(=O)c1cccc2oc(=O)[nH]c12 | inactive | inactive | inactive | inactive | inactive | inactive | inactive | inactive | inactive | inactive | inactive |  | 
4 | C=C1[C@@H](O)[C@@H]2CC(C)(C)CC2=C(CO)C12CC2 | inactive | inactive | inactive | inactive | inactive | inactive | inactive | inactive | inactive | inactive | inactive |  | 
5 | Cc1c(O)c2c(c(C)c1CCO)CC(C)(C)C2 | inactive | inactive | inactive | inactive | inactive | inactive | inactive | inactive | inactive | inactive | inactive |  | 
6 | C=C1[C@@H](O)[C@@H]2C[C@](C)(CO)CC2=C(C)C12CC2 [COPRINASTATIN 1] |  | inactive | inactive | inactive | inactive | inactive | inactive | inactive |  | inactive | inactive | 5.3 (≈ 22.6 µM) | 32 (≈ 137 µM)
